The IC50 is the concentration at which inhibition is half-maximal.

Molecules are shown by their SMILES.

IC50 data for 2 molecules are collected here from ChEMBL document CHEMBL3870320, “Yakushinamides, Polyoxygenated Fatty Acid Amides That Inhibit HDACs and SIRTs, from the Marine Sponge Theonella swinhoei” (J Nat Prod, 2016).

In experiment [1] the target is T1, NAD-dependent protein deacetylase sirtuin-2 (Homo sapiens) (UniProt Q8IXJ6).
T1 sequence (whole entry): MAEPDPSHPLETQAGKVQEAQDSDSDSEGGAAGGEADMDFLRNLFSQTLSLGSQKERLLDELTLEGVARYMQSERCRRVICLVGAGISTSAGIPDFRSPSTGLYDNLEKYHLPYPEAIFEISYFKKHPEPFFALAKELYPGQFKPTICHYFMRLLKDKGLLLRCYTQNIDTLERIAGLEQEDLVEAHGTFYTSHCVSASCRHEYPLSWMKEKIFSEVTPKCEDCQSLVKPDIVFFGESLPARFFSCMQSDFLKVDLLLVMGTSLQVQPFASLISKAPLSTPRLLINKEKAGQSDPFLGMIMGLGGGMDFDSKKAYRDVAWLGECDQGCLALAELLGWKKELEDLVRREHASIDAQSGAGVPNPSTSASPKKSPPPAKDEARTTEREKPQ
Briefly: Inhibition of recombinant human GST-tagged SIRT2 catalytic domain using Ac-RHKK(Ac)-MCA assessed as formation of amino methyl coumarin from Ac-RHKK(Ac)-MCA and NAD measured after 60 mins by fluorescence analysis. In short, it runs like this:
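Recombinant GST-fused SIRT2 catalytic domain with 100 μM Ac-RHKK(Ac)-MCA and NAD (final 1 mM) in 50 mM Tris-HCl pH 9.0, 4 mM MgCl2, 0.2 mM DTT, 60 min at 37 °C. Trypsin (final 20 mg/mL) then added for 15 min at 37 °C. Released aminomethylcoumarin fluorescence read at ex 370/em 460 nm.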

Experiment [2] has as its target Histone deacetylase 1 (Homo sapiens) (UniProt Q13547). Briefly: Inhibition of human FLAG-tagged HDAC1 expressed in human 293T cells assessed as formation of amino methyl coumarin from Ac-KGLGK(Ac)-MCA measured after 30 mins by fluorescence analysis. The experiment is classed as cell-based.
In experiment [3] the target is Histone deacetylase 4 (Homo sapiens) (UniProt P56524). Briefly: Inhibition of human FLAG-tagged HDAC4 expressed in human 293T cells assessed as formation of amino methyl coumarin from Ac-KGLGK(Ac)-MCA measured after 30 mins by fluorescence analysis. The experiment is classed as cell-based.
The target of experiment [4] is T2, Protein deacetylase HDAC6 (Homo sapiens) (UniProt Q9UBN7).
T2 sequence (whole entry): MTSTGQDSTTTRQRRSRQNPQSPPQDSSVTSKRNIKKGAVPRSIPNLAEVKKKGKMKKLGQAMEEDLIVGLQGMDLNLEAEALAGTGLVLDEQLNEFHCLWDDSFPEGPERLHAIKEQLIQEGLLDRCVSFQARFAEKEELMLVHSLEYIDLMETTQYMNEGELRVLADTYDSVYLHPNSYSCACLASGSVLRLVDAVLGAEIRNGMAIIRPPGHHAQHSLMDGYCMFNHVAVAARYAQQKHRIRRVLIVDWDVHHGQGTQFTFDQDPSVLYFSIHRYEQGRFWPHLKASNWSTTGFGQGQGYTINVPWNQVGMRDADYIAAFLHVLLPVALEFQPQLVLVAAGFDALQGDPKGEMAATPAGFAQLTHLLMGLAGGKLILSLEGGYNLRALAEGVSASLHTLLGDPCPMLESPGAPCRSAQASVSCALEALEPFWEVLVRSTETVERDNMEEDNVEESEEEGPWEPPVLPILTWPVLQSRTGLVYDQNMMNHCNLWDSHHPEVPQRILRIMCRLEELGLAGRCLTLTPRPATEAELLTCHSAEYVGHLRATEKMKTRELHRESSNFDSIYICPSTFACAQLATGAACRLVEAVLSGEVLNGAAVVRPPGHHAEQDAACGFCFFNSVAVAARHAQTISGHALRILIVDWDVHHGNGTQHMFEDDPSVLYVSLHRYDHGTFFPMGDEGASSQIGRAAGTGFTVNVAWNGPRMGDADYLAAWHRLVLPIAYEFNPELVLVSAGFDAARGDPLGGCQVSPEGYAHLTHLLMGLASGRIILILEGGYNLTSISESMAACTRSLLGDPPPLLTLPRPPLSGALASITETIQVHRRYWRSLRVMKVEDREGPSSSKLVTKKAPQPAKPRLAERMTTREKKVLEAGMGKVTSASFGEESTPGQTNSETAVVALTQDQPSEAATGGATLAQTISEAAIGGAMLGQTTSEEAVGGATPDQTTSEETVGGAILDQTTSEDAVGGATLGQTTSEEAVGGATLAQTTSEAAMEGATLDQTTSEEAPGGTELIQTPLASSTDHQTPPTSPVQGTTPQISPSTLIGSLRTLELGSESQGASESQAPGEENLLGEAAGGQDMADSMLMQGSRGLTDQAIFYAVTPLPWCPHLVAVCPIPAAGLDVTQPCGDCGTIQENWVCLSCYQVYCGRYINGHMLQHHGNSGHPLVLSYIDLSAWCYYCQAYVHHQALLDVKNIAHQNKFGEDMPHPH
Briefly: Inhibition of human FLAG-tagged HDAC6 expressed in human 293T cells assessed as formation of amino methyl coumarin from Ac-KGLGK(Ac)-MCA measured after 30 mins by fluorescence analysis. The experiment is classed as cell-based.

The target in experiment [5] is T3, NAD-dependent protein deacetylase sirtuin-1 (Homo sapiens) (UniProt Q96EB6).
T3 sequence (whole entry): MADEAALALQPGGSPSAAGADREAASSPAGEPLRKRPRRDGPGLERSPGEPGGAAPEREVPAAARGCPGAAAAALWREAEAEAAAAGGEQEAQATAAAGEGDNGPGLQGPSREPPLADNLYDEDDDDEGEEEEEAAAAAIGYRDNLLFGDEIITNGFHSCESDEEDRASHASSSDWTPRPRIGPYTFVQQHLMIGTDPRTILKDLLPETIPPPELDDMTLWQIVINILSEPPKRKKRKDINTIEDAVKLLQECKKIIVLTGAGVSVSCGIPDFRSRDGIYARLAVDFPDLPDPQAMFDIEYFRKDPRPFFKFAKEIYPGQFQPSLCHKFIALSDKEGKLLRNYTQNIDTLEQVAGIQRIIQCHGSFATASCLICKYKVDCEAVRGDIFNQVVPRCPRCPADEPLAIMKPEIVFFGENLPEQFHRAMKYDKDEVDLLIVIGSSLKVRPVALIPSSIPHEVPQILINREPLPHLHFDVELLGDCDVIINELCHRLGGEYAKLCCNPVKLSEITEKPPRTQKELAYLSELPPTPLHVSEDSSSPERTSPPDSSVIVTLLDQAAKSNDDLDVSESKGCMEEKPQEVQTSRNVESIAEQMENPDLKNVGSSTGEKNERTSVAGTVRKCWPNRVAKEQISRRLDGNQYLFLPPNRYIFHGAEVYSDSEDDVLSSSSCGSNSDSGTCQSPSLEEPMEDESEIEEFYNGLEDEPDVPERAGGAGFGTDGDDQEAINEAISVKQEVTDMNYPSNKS
Briefly: Inhibition of recombinant human SIRT1 expressed in Escherichia coli BL21 (DE3) assessed as formation of amino methyl coumarin from Ac-RHKK(Ac)-MCA and NAD measured after 60 mins by fluorescence analysis. In outline: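 SIRT1 was expressed from pCold TF in E. coli BL21 (DE3) with 0.3 mM IPTG at 16 °C for 24 h, and the (His)6 protein was purified by nickel affinity then anion exchange. Assay used 100 μM Ac-RHKK(Ac)-MCA and 1 mM NAD (final) in Tris-HCl pH 9.0 buffer for 60 min at 37 °C. Trypsin was added for 15 min, and fluorescence was read at ex 370/em 460 nm.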

Experiment [6] addresses T4, NAD-dependent protein deacetylase sirtuin-3, mitochondrial (Homo sapiens) (UniProt Q9NTG7).
T4 sequence (whole entry): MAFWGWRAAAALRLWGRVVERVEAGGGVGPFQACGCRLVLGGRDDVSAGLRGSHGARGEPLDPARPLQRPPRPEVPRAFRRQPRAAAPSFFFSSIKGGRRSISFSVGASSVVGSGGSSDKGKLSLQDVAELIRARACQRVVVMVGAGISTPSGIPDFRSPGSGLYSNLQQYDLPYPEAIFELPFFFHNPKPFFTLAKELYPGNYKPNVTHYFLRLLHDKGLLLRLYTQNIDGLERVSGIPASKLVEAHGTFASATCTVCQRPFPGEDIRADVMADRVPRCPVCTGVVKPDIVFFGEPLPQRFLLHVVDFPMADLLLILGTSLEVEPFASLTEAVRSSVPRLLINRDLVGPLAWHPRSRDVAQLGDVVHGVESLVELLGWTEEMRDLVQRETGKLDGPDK
The experiment in a line: Inhibition of recombinant human His-tagged SIRT3 (118 to 399 residues) expressed in Escherichia coli BL21 (DE3) assessed as formation of amino methyl coumarin from Ac-VSTPVK(Ac)-MCA and NAD measured after 60 mins by fluorescence analysis. In outline:
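His-tagged recombinant SIRT3 incubated with 100 μM Ac-VSTPVK(Ac)-MCA and NAD (final 1 mM) in 50 mM Tris-HCl pH 9.0, 4 mM MgCl2, 0.2 mM DTT for 60 min at 37 °C. Trypsin (final 20 mg/mL) was added and the mixture held 15 min more at 37 °C. Fluorescence of freed aminomethylcoumarin measured at ex 370/em 460 nm.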

Chain of Histone deacetylase 4 (Homo sapiens) (P56524 whole entry): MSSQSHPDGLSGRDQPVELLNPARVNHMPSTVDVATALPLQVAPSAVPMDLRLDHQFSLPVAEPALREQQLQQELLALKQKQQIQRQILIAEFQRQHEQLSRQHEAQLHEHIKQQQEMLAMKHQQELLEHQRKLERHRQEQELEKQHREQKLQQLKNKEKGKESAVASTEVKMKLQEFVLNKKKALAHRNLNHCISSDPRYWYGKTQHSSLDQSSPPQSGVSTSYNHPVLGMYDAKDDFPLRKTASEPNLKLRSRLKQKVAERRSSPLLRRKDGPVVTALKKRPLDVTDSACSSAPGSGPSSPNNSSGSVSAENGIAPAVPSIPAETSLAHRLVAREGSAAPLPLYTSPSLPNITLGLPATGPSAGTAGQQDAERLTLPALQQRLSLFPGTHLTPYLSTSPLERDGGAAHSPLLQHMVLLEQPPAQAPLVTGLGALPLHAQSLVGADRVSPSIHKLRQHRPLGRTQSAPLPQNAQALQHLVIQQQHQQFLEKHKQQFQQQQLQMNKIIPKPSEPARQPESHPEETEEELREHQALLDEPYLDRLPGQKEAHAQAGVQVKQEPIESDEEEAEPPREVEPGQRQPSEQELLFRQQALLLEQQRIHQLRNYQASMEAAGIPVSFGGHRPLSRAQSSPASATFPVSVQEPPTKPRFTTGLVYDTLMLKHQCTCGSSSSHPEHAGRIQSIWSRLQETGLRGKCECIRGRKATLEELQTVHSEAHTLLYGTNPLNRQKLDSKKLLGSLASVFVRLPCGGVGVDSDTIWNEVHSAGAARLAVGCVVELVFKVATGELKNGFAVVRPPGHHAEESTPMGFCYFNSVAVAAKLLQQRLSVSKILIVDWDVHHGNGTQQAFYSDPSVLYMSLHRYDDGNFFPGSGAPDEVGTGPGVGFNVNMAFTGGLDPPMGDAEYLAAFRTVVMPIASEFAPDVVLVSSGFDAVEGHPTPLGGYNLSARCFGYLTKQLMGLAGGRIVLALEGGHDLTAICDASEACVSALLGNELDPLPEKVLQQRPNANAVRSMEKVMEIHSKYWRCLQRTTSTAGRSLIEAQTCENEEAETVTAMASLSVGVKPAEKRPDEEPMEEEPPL
Chain of Histone deacetylase 1 (Homo sapiens) (Q13547 whole entry): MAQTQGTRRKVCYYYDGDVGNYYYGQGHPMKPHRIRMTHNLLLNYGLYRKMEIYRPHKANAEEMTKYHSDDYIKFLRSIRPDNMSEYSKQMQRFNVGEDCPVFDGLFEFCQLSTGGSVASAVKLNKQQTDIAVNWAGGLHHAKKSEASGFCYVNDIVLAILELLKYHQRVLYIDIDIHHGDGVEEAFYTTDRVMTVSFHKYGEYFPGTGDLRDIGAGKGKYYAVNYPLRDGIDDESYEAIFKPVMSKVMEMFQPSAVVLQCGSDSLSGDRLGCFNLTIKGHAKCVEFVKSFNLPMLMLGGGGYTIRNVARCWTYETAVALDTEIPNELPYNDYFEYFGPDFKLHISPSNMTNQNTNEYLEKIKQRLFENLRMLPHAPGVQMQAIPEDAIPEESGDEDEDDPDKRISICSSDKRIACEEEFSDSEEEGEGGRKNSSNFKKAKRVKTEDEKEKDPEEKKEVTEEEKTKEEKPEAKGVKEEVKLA

On to `CCCCCCC[C@@H](C)C[C@@H](O)CCCCCCC[C@@H](CCCC[C@@H](OC(C)=O)[C@@H](OC(C)=O)[C@H](CCCCCCC(=O)N1CCC[C@H]1C(=O)OC)OC(C)=O)OS(=O)(=O)O`, for which the IC50 in experiment [1] is more than 200 µM; in experiment [2] it was 26 µM; in experiment [3], more than 200 µM; in experiment [4], more than 200 µM; in experiment [5] it was 16 µM; in experiment [6] it was 79 µM.
Consider `CCCCCC[C@@H](C)[C@@H](CCCCCCCC(O)CCCC[C@@H](OC(C)=O)[C@@H](OC(C)=O)[C@H](CCCCCCC(=O)N1CCC[C@H]1C(=O)OC)OC(C)=O)OS(=O)(=O)O` (some centres not stated), for which the IC50 in experiment [1] stood at 150 µM; in experiment [2], 29 µM; in experiment [3], 75 µM; in experiment [4], 52 µM; in experiment [5], 34 µM; in experiment [6], 78 µM.
